NSD2 inh: NSD2 histone methyltransferase inhibitors, primary screen, biochemical, AlphaScreen, single concentration, set 2. NSD2 peptide methylation, 120 min. inhibition, % at 12.5 µM. hit rate 0.54% among 310,000
NS3 helicase inh: inhibitors of HCV NS3 helicase, primary screen, biochemical, Cy5 molecular beacon fluorescence; hit rate 0.56% among 290,000; inhibition, % at 10.9 µM; NS3 helicase DNA unwinding; Hepatitis C virus NS3 helicase;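 active means inhibition above the mean of all tested compounds plus 3 SD, set per campaign, cut at about 35% in these data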;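 further: 0% = DMSO wells and 100% = thioflavine S control wells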
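Compound dosing – single dose, 10.9 µM nominal final, DMSO 0.8% final · System – NS3 helicase fragment of HCV · Buffer or medium – MOPS pH 6.5, MgCl2, DTT, Tween20, BSA · Signal – Cy5 beacon fluorescence read at start and 1 h · Also added – annealed dual-labelled DNA beacon duplex, ATP-started · Schedule – 1 h at 25 °C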
DNMT1 inh: human DNMT1 methyltransferase inhibitors, primary screen, biochemical, molecular beacon, fluorescence, HinP1I cleavage, uHTS | DNA (cytosine-5)-methyltransferase 1 (Homo sapiens), P26358 | inhibition (reported as % activation of signal), % at 10 µM | hit rate 0.83% among 360,000
Casp6 inh: human caspase-6 inhibitors, primary screen, biochemical, VEID-R110 fluorescence, single point, set 2. P55212. purified caspase-6, Z-VEID-R110 cleavage fluorescence. inhibition, % at 12.5 µM. hit rate 0.53% among 350,000;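 active means mean inhibition across replicates at least about 35%, with every replicate also reaching that limit, limit read from the data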;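 further: 0% = median of neutral control wells and 100% = no fluorescence left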
Target sequence (P55212 24-179 limits assumed): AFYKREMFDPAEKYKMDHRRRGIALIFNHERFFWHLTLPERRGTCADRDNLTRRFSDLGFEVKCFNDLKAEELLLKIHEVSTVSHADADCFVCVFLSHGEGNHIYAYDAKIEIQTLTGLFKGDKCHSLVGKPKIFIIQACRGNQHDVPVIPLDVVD
Target sequence (P55212 194-293 limits assumed): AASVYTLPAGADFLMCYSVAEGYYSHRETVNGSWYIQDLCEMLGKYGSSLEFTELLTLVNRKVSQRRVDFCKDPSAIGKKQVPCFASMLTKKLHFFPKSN
* = called active by the depositor; nt = no result given; + = active, no number. This is a sample that favours compounds with a hit; in the whole collection about 1.5% have one here. Unless noted, no stated cut-off is given here; in the data, active means inhibition above about 50%; inactive means the rest.

SMILES	NSD2 inh	NS3 helicase inh	DNMT1 inh	Casp6 inh
Oc1ccc(/C=N/NC(=S)Nc2cccnc2)cc1O	75*	4	5	13
Cc1ccc(NC(=O)COc2cccc(/C=C3\SC(=S)N(CCC(=O)O)C3=O)c2)cc1Cl	0	11	48	42*
O=c1cc(-c2ccc(O)cc2)oc2c(O)c(O)c(O)c(O)c12	nt	23	4	63*
COc1ccccc1-c1nc2s/c(=C\c3cccs3)c(=O)n2n1	-3	9	3	nt
COC(=O)C[C@H]1CC[C@H]2[C@H](COc3ccc(NC(=O)c4cc(C)on4)cc3C(=O)N2C)O1	nt	nt	nt	0
O=C(C[C@@H]1C=C[C@H](NC(=O)C2CC2)[C@H](CO)O1)Nc1nccs1	nt	nt	nt	83*
CN(C)CC(=O)N1[C@@H]2c3ccc(-c4ccccc4)c(=O)n3C[C@@H]2[C@@H](CO)[C@@H]1C(=O)NC1CCC1	nt	nt	nt	-2
CCN1CCN(C(=O)c2ccc(CS(=O)(=O)Cc3ccccc3Cl)o2)CC1	5	nt	0	63*
S=C(Nc1cccc(Cl)c1)Nc1cccc2cnccc12	nt	-7	-32	nt
O=C(C[C@@H]1CC[C@H]2[C@@H](COC[C@@H](O)CN2C(=O)c2cnccn2)O1)NCc1ccccc1	nt	nt	nt	1
CCN(CC)C(=O)c1ccc(Oc2ccc([N+](=O)[O-])cc2Cl)cc1	7	8	5	-1
O=S(=O)(O)c1cc(Cl)cc(N=Nc2ccc(O)cc2O)c1O	113*	nt	68*	77*
Cc1cc(C(=O)O)ccc1-c1ccc(/C=C2\NC(=O)N(Cc3ccccc3Cl)C2=O)o1	nt	22	64*	nt
C[C@H](CO)N1C[C@H](C)[C@H](CN(C)C(=O)Cc2ccccn2)Oc2cc(C#Cc3ccccc3)ccc2S1(=O)=O	nt	nt	nt	2
COc1ccc2c3c(n(C)c2c1)[C@@H](CO)N(C(=O)Cc1ccccn1)CC31CN(CC2CCCC2)C1	nt	nt	nt	-8
COC(=O)CSc1nnc(-c2ccc(S(=O)(=O)N3CCC(C)CC3)cc2)o1	0	0	3	nt
C[C@H](CO)N1C[C@H](C)[C@H](CN(C)C(=O)c2ccc(F)cc2)OCc2ccccc2-c2c(n(C)c3ccccc23)C1=O	nt	nt	nt	-1
Cc1cc(C)cc(C(=O)OCC(=O)NCc2ccco2)c1	-1	nt	6	51*
COc1cc2c(cc1[N+](=O)[O-])-c1ccc([N+](=O)[O-])cc1C2=NNC(N)=S	-3	nt	-5	nt
O=C1NC(=S)S/C1=C\C=C\c1ccc([N+](=O)[O-])o1	nt	21	91*	96*
CCOC(=O)c1cc2c(=Cc3ccc(N(C)C)cc3)c3ccccc3n2[n+]1C	37	nt	10	97*
COc1cc([N+](=O)[O-])ccc1-c1ccc(/C=N\n2cnnc2)o1	5	-2	4	2
OCCNC(=S)Nc1ccc(Cl)c(Cl)c1	-1	3	20	-2
O=C(NC[C@H]1CC[C@@H]2[C@@H](CN2S(=O)(=O)c2ccccc2[N+](=O)[O-])O1)C1CC1	nt	nt	nt	2
C/C(=N/NC(N)=S)c1cc2ccc(O)cc2oc1=O	18	-1	47	42*
SMILES	NSD2 inh	NS3 helicase inh	DNMT1 inh	Casp6 inh
O=C(CSc1nc2ccccc2c(=O)[nH]1)c1ccc(O)c(O)c1	nt	0	14	70*
C[C@H]1CN([C@@H](C)CO)C(=O)Cc2cc(NC(=O)Cc3ccccc3)ccc2O[C@H]1CN(C)Cc1ccc(C(=O)O)cc1	nt	nt	nt	-3
O=C(Nc1c[nH]c(=O)[nH]c1=O)c1ccc2c(c1)C(=O)N(c1cccc([N+](=O)[O-])c1)C2=O	5	0	58*	1
FC(F)(F)c1ccccc1NC(=S)Nc1cccc2cnccc12	96*	0	-15	37*
CC(=O)N(C)C[C@@H]1Oc2ncc(-c3cccnc3)cc2C(=O)N([C@@H](C)CO)C[C@H]1C	nt	nt	nt	-6
CC(/C=C/c1ccco1)=N\NC(=O)c1cc(Cl)ccc1O	5	15	49	52*
COC(=O)CCCC1=CC2=CC(=O)C(C)(OC(=O)c3cccs3)C(=O)C2=CN1Cc1ccco1 (stereo not drawn)	nt	nt	4	47*
CC(C)c1nnc(NC(=O)c2ccc3c(c2)OCO3)s1	-4	9	1	-8
Cc1cc(O)c2c(c1O)C(=O)[C@]13C(=C2O)C(=O)[C@@H]2[C@@H](O)[C@H]1[C@@H]1[C@H](O)[C@H]3C(=O)C3=C(O)c4c(O)cc(C)c(O)c4C(=O)[C@]312	nt	nt	95*	nt
CCCCC1(c2ccc(F)cc2)NC(=O)N(CC(=O)N2CCN(C(=O)c3ccco3)CC2)C1=O (stereo not drawn)	-3	1	2	46*
CC1=NN(c2ccc(Cl)c(C(=O)O)c2)C(=O)/C1=C\c1ccc(-c2ccc(C(=O)O)cc2)o1	8	0	28	54*
C[C@@H]1CCCCO[C@@H](CN(C)C(=O)Nc2ccc3c(c2)OCO3)[C@@H](C)CN([C@@H](C)CO)C(=O)c2cc(NC(=O)C3CCCCC3)ccc2O1	nt	nt	nt	4
C[C@H]1CN([C@@H](C)CO)C(=O)c2cccc(NS(C)(=O)=O)c2O[C@@H]1CN(C)Cc1ccc(-c2ccccc2)cc1	nt	nt	nt	1
CCCNC(=O)C[C@@H]1CC[C@@H]2[C@@H](COc3ccc(NC(=O)C4CCCC4)cc3C(=O)N2C)O1	nt	nt	nt	0
O=C(Nc1cccc(C(=O)N2CCOCC2)c1)c1ccc([N+](=O)[O-])cc1	-5	8	-1	42*
O=C(COC(=O)c1cccc(OC(F)F)c1)Nc1cccc(S(=O)(=O)N2CCCC2)c1	-1	nt	-9	60*
CCOC(=O)c1sc2nc3c(SCCC#N)cc(C(=O)c4cc(F)ccc4O)cn3c(=O)c2c1C	-1	18	-5	nt
CCn1cc(C(=O)NC(C)C23CC4CC(CC(C4)C2)C3)cn1 (stereo not drawn)	-2	-2	4	2
NC(CSC(c1ccccc1)(c1ccccc1)c1ccccc1)C(=O)O (stereo not drawn)	0	nt	52*	2
O=S(=O)(Nc1cc(Sc2ncn[nH]2)c(O)c2ccccc12)c1ccccc1	+	10	24	100*
Cc1ccc(S(=O)(=O)Nc2ccc3c(c2)C(=O)N([C@@H](C)CO)C[C@H](C)[C@@H](CN(C)C(=O)CCCN(C)C)OCCCC[C@H](C)O3)cc1	nt	nt	nt	-5
Oc1ccc(/C=N/Nc2ncnc3c2ncn3Cc2ccccc2)cc1O	72*	2	2	30
COc1ccc(NC(=O)N[C@@H]2CC[C@H](CCn3cc(-c4ccc(OC)cc4)nn3)O[C@H]2CO)cc1	nt	nt	nt	-2
CNC(=O)C[C@H]1CC[C@H]2[C@@H](COc3ccc(NC(=O)Nc4ccc(C#N)cc4)cc3C(=O)N2C)O1	nt	nt	nt	0
COc1cc(/C=C2/C(=O)ON=C2c2ccccc2)ccc1O	11	2	8	nt
Cc1csc(=O)n1CC(=O)OCC(=O)NCc1ccc(F)cc1	-1	nt	1	59*
COc1ccc(NC(=O)Nc2ccc3c(c2)C(=O)N([C@H](C)CO)C[C@@H](C)[C@H](CN(C)S(=O)(=O)c2cccs2)OCCCC[C@@H](C)O3)cc1	nt	nt	nt	-2
COc1ccc(S(=O)(=O)Nc2ccc3c(c2)C(=O)N([C@H](C)CO)C[C@@H](C)[C@H](CN(C)S(=O)(=O)c2cccs2)OCCCC[C@@H](C)O3)cc1	nt	nt	nt	-1

Screening data as filed in PubChem.
